Measurements: ChEMBL document CHEMBL1155262, “A new class of anticonvulsants possessing 6 Hz activity: 3,4-dialkyloxy thiophene bishydrazones” (Eur J Med Chem, 2009)
The source made the active and inactive calls. The rule behind the calls is not given here.

Assays:
Mus musculus [1] = experiment: Anticonvulsant activity in mouse CF1 albino assessed as inhibition of minimal electric shock-induced seizure at 100 mg/kg, ip after 4 hrs; format: functional, organism-based; parameters: dose 100 mg/kg
Outline: (§1)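 6 Hz psychomotor seizure model in male CF-1 albino mice dosed i.p. Four mice per time point (0.25, 0.5, 1, 2, 4 h) received corneal-electrode current of 32 mA for 3 s. Untreated mice show a minimal clonic phase followed by stereotyped automatistic behaviour. Results given as number protected out of 4.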

Mus musculus [2] = experiment: Anticonvulsant activity in mouse CF1 albino assessed as inhibition of minimal electric shock-induced seizure at 100 mg/kg, ip after 1 hr; format: functional, organism-based; parameters: dose 100 mg/kg; outline: as §1
Mus musculus [3] = experiment: Anticonvulsant activity in mouse CF1 albino assessed as inhibition of minimal electric shock-induced seizure at 60 mg/kg, ip after 2 hrs; format: functional, organism-based; parameters: dose 60 mg/kg; outline: as §1
Mus musculus [4] = experiment: Anticonvulsant activity in mouse CF1 albino assessed as inhibition of minimal electric shock-induced seizure at 100 mg/kg, ip after 0.5 hrs; format: functional, organism-based; parameters: dose 100 mg/kg; outline: as §1
Mus musculus [5] = experiment: Anticonvulsant activity in mouse CF1 albino assessed as inhibition of minimal electric shock-induced seizure at 60 mg/kg, ip after 4 hrs; format: functional, organism-based; parameters: dose 60 mg/kg; outline: as §1
Mus musculus [6] = experiment: Anticonvulsant activity in mouse CF1 albino assessed as inhibition of minimal electric shock-induced seizure at 60 mg/kg, ip after 1 hr; format: functional, organism-based; parameters: dose 60 mg/kg; outline: as §1
Mus musculus [7] = experiment: Anticonvulsant activity in mouse CF1 albino assessed as inhibition of minimal electric shock-induced seizure at 100 mg/kg, ip after 0.25 hrs; format: functional, organism-based; parameters: dose 100 mg/kg; outline: as §1
Mus musculus [8] = experiment: Anticonvulsant activity in mouse CF1 albino assessed as inhibition of minimal electric shock-induced seizure at 60 mg/kg, ip after 0.5 hrs; format: functional, organism-based; parameters: dose 60 mg/kg; outline: as §1
Mus musculus [9] = experiment: Anticonvulsant activity in mouse CF1 albino assessed as inhibition of minimal electric shock-induced seizure at 60 mg/kg, ip after 0.25 hrs; format: functional, organism-based; parameters: dose 60 mg/kg; outline: as §1
Mus musculus [10] = experiment: Anticonvulsant activity in mouse CF1 albino assessed as inhibition of maximal electric shock-induced seizure at 300 mg/kg, ip after 4 hrs; format: functional, organism-based; parameters: dose 300 mg/kg
Outline: (§2)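 Male CF-1 albino mice (18–25 g); compound suspended in 0.5% methyl cellulose/water or PEG 200, given i.p. at 30, 100 and 300 mg/kg (0.01 mL/g). Tested 0.5 or 4 h after dosing. Protection = abolition of hind limb tonic extensor component of MES seizure.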

Mus musculus [11] = experiment: Anticonvulsant activity in mouse CF1 albino assessed as inhibition of minimal electric shock-induced seizure at 30 mg/kg, ip after 4 hrs; format: functional, organism-based; parameters: dose 30 mg/kg; outline: as §1
Mus musculus [12] = experiment: Anticonvulsant activity in mouse CF1 albino assessed as inhibition of subcutaneous metrazole-induced seizure at 300 mg/kg, ip after 0.5 hrs; format: functional, organism-based; parameters: dose 300 mg/kg
Mus musculus [13] = experiment: Anticonvulsant activity in mouse CF1 albino assessed as inhibition of subcutaneous metrazole-induced seizure at 300 mg/kg, ip after 4 hrs; format: functional, organism-based; parameters: dose 300 mg/kg
Mus musculus [14] = experiment: Neurotoxicity against mouse CF1 albino assessed as minimal motor impairment at 300 mg/kg, ip after 0.5 hrs by rotord test; format: toxicity, organism-based; parameters: dose 300 mg/kg, route intraperitoneal; conditions: in vivo
Outline: (§3)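 Rotorod minimal motor impairment in male CF-1 albino mice (18–25 g) after i.p. dosing at 30, 100 or 300 mg/kg in 0.5% methyl cellulose/water or PEG 200. Mice placed on a rod rotating at 6 rpm at 0.5 or 4 h. Value is minimum dose causing impairment in at least one mouse.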

Mus musculus [15] = experiment: Anticonvulsant activity in ip dosed mouse CF1 albino assessed as inhibition of maximal electric shock-induced seizure after 0.5 hrs; format: functional; outline: as §2
Mus musculus [16] = experiment: Anticonvulsant activity in mouse CF1 albino assessed as inhibition of minimal electric shock-induced seizure at 30 mg/kg, ip after 2 hrs; format: functional, organism-based; parameters: dose 30 mg/kg; outline: as §1
Mus musculus [17] = experiment: Neurotoxicity against mouse CF1 albino assessed as minimal motor impairment at 300 mg/kg, ip after 4 hrs by rotord test; format: toxicity, organism-based; parameters: dose 300 mg/kg, route intraperitoneal; conditions: in vivo; outline: as §3

Structure (SMILES) | Activity (Mus musculus [1]) | Activity (Mus musculus [2]) | Activity (Mus musculus [3]) | Activity (Mus musculus [4]) | Activity (Mus musculus [5]) | Activity (Mus musculus [6]) | Activity (Mus musculus [7]) | Activity (Mus musculus [8]) | Activity (Mus musculus [9]) | Activity (Mus musculus [10]) | Activity (Mus musculus [11]) | Activity (Mus musculus [12]) | Activity (Mus musculus [13]) | Activity (Mus musculus [14]) | Activity (Mus musculus [15]) | Activity (Mus musculus [16]) | Activity (Mus musculus [17])
CCCCCCCOc1c(C(=O)N/N=C/c2ccc([N+](=O)[O-])cc2)sc(C(=O)N/N=C/c2ccc([N+](=O)[O-])cc2)c1OCCCCCCC | inactive | inactive | inactive | Active | inactive | inactive | inactive | inactive | inactive | – | – | – | – | – | – | – | –
C/C(=N\NC(=O)c1sc(C(=O)N/N=C(\C)c2cccs2)c2c1OCCO2)c1cccs1 | inactive | – | – | – | – | – | – | – | – | inactive | inactive | inactive | inactive | Not Active | 300 mg/kg | inactive | Not Active
